The record followed here is ChEMBL document CHEMBL1140291, “Quinic acid derivatives as sialyl Lewis(x)-mimicking selectin inhibitors: design, synthesis, and crystal structure in complex with E-selectin” (J Med Chem, 2005).

The IC50 is the concentration that gives 50% inhibition. Read a low IC50 as higher potency. One may read the Cmax as the highest concentration seen after dosing. Broadly, the AUC is the area under the concentration-time curve, a measure of exposure. Higher therefore signals more exposure. For orientation: clearance means the rate of elimination divided by the concentration.

Data set [1] in a line: (§1) Anti-inflammatory activity as selectin-mediated rolling of human neutrophils on stimulated human umbilical vein endothelial cells. The note with it: endothelial cell. In kind it is functional, cell-based. In a few lines:
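Parallel plate flow chamber; human neutrophils rolled over confluent HUVEC monolayers activated with […] just before the run to raise surface P-selectin. Rolling cells counted by digital imaging/videotape, averaged over 10 fields on each of three monolayers per test article. Active compounds titrated for IC50. Glycyrrhizin trisodium salt as positive control.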

A further data set deals with T1, P-selectin (Homo sapiens, UniProt P16109).
T1 sequence (P16109 whole entry): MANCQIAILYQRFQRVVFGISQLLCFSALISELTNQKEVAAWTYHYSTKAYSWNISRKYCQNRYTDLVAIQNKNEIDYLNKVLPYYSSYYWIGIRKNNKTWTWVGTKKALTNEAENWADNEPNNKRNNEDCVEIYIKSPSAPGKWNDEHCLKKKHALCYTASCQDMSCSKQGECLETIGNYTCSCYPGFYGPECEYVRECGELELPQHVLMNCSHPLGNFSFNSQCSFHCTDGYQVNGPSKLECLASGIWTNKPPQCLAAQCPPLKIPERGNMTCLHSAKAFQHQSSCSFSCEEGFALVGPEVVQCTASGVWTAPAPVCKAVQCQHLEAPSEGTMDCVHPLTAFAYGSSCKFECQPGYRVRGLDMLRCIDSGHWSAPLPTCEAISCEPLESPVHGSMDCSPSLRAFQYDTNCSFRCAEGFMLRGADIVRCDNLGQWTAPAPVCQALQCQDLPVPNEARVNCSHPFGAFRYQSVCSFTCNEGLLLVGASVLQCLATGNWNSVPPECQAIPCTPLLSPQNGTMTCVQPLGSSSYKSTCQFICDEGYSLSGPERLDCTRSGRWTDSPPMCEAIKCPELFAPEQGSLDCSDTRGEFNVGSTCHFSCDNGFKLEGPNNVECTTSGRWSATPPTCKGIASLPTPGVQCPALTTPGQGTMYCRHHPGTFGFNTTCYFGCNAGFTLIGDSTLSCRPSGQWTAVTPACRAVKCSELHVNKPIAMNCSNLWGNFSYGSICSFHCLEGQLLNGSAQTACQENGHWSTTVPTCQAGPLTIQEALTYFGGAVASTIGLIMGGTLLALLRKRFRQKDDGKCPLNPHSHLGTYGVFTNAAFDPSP
Briefly: Inhibitory concentration against selectin P in Biacore assay. The method, boiled down: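 SPR at 25 °C. Biotinylated monomeric truncated human PSGL-1 (19ek) was immobilised on a streptavidin chip. Compounds were preincubated 1 h with 500 nM monomeric P-selectin (P-LE) in HEPES/NaCl/1 mM CaCl2/MgCl2/0.05% P40/10% DMSO, then injected at 0–6 mM in duplicate, at least two runs. IC50 was extrapolated from the RU vs concentration plot after blank and reference subtraction.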
(In SPR one partner is held on a chip, and binding of the other changes the refractive index at the surface.)

Data set [2] in a line: Maximum concentration observed in rat ( 20 mg/kg iv ). In kind it is ADME, organism-based. Further details: dose 20 mg/kg, route intravenous. As to conditions: in vivo. In a few lines:
(§2)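 Single 20 mg/kg iv bolus (10 mg/mL in 50% DMSO/50% PEG400). Blood drawn at 5 min and 0.5, 0.75, 1, 2, 4, 7, 24 h, with saline replacing lost volume. Plasma precipitated with CH3CN and analysed by LC/MS. Linear trapezoid noncompartmental analysis.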

The nature of data set [3]: Area under curve in rat ( 20 mg/kg iv ). As to conditions: in vivo. In kind it is ADME, organism-based. Further details: dose 20 mg/kg, route intravenous. The method, boiled down: as §2
The nature of data set [4]: Clearance observed in rat ( 20 mg/kg iv ). In kind it is ADME, organism-based. More on the design: dose 20 mg/kg, route intravenous. As to conditions: in vivo. In a few lines:
as §2

Data set [5] in a line: as §1. Format: functional, cell-based. As to conditions: endothelial cell. In a few lines:
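Parallel plate flow chamber; human neutrophils rolled over confluent HUVEC monolayers activated with […] just before the run to raise surface P-selectin. Rolling cells counted by digital imaging/videotape, averaged over 10 fields on each of three monolayers per test article. Glycyrrhizin trisodium salt as positive control.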
The source holds these as a separate data set.

Take `O=C(O)[C@]1(OCc2ccc(-c3ccccc3C(F)(F)F)cc2)C[C@@H](O)[C@@H](O)[C@H](O)C1`: the IC50 is 625 µM in data set [1] and 10000 µM against P-selectin. The highest concentration (Cmax) in data set [2] stood at 212 µM. The molecule also showed an AUC in data set [3] of 219 µM·h. The molecule further yielded a clearance in data set [4] of 4 mL/min/kg.

For the molecule `O=C(O)[C@]1(OCc2ccccc2-c2cccc3c2Sc2ccccc2S3)C[C@@H](O)[C@@H](O)[C@H](O)C1`, the figures for the IC50 (in data set [5]; against P-selectin) were 1000 µM and ≤ 2 µM, respectively.
